Laboratory results from ChEMBL document CHEMBL3853295, “Design and synthesis of novel pyrazolo[1,5-a]pyrimidine derivatives bearing nitrogen mustard moiety and evaluation of their antitumor activity in vitro and in vivo” (Eur J Med Chem, 2016).

Columns and labels:
[1] = Cytotoxicity against human DU145 cells after 72 hrs by MTT assay; type: functional, cell-based; conditions: DU-145, 72 h
Procedure, shortened: (§1)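 Cells cultured in DMEM or RPMI 1640 with 10% FBS. Seeded at about 2 × 10^3 per well and grown 24 h at 37 °C, 5% CO2. Compounds added at final 0.1–1000 uM for 72 h, 5 wells per concentration. MTT added for 4 h at 37 °C, then lysis overnight. Absorbance read at 570 nm against a 650 nm reference; IC50 calculated.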

[2] = Cytotoxicity against human MCF7 cells after 72 hrs by MTT assay; type: functional, cell-based; conditions: MCF7, 72 h; procedure, shortened: as §1
[3] = Cytotoxicity against human HepG2 cells after 72 hrs by MTT assay; type: functional, cell-based; conditions: HepG2, 72 h; procedure, shortened: as §1
[4] = Cytotoxicity against human A549 cells after 72 hrs by MTT assay; type: functional, cell-based; conditions: A549, 72 h; procedure, shortened: as §1
[5] = Cytotoxicity against human SH-SY5Y cells after 72 hrs by MTT assay; type: functional, cell-based; procedure, shortened: as §1
[6] = Antitumor activity against human HepG2 cells xenografted in nude mouse assessed as tumor growth inhibition at 10 mg/kg, ip administered every day for 15 times measured from day 12 to 26; type: functional; set-up: scale not given: the % may be the effect or the level left
Procedure, shortened: (§2)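 Female nude mice given 5 × 10^6 HepG-2 cells subcutaneously in the left flank. Randomized, n = 5 per group. Daily i.p. injection for 15 times, with saline as vehicle control. Tumor length and width recorded every other day; volume taken as 1/2·length·width² once tumors reached 130–160 mm3. Result is tumor growth inhibition versus the saline group.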

[7] = Cytotoxicity against human GES-1 cells assessed as reduction in cell viability after 72 hrs by MTT assay; type: toxicity, cell-based, GES1; procedure, shortened: as §1
[8] = Antitumor activity against human HepG2 cells xenografted in nude mouse assessed as tumor growth inhibition at 20 mg/kg, ip administered every day for 15 times measured from day 12 to 26; type: functional; set-up: scale not given: the % may be the effect or the level left; procedure, shortened: as §2

Row | SMILES | IC50 [1] | IC50 [2] | IC50 [3] | IC50 [4] | IC50 [5] | Activity [6] | IC50 at 72 h [7] | Activity [8]
1 | N#Cc1cnn2c(Nc3ccc(N(CCCl)CCCl)cc3)cc(CN3CCOCC3)nc12 | 10.7 µM | 11.3 µM | 5.51 µM | 13.6 µM | 6.71 µM | – | – | –
2 | Cc1cc(C)cc(Nc2cc(CN(CCCl)CCCl)nc3c(C#N)cnn23)c1 | > 100 µM | > 100 µM | 59.4 µM | 97.4 µM | > 100 µM | – | – | –
3 | CCOC(=O)C1CCN(Cc2cc(Nc3ccc(N(CCCl)CCCl)cc3)n3ncc(C#N)c3n2)CC1 | > 100 µM | > 100 µM | 74.2 µM | > 100 µM | 74.1 µM | – | – | –
4 | N#Cc1cnn2c(Nc3ccc(C(F)(F)F)cc3)cc(CN(CCCl)CCCl)nc12 | 95.1 µM | 33 µM | 55.5 µM | > 100 µM | > 100 µM | – | – | –
5 | N#Cc1cnn2c(Nc3cccc(N(CCCl)CCCl)c3)cc(CN3CCC(CO)CC3)nc12 | 33.4 µM | 41.1 µM | 18.4 µM | 27.9 µM | 30.7 µM | – | – | –
6 | CN(C)Cc1cc(Nc2cccc(N(CCCl)CCCl)c2)n2ncc(C#N)c2n1 | 59.3 µM | 54.6 µM | 33.6 µM | 39.8 µM | 40.8 µM | – | – | –
7 | CCN1CCN(Cc2cc(Nc3cccc(N(CCCl)CCCl)c3)n3ncc(C#N)c3n2)CC1 | 44.1 µM | 23.9 µM | 16.6 µM | 16.5 µM | 22.7 µM | – | – | –
8 | CNC(=O)c1cc(Oc2ccc(NC(=O)Nc3ccc(Cl)c(C(F)(F)F)c3)cc2)ccn1 [SORAFENIB] | – | – | – | 19.5 µM | 27.7 µM | 47.9% | 10.7 µM | 54.93%
9 | N#Cc1cnn2c(Nc3cccc(N(CCCl)CCCl)c3)cc(CN3CCOCC3)nc12 | > 100 µM | > 100 µM | 33.4 µM | > 100 µM | 61 µM | – | – | –
10 | CN(C)Cc1cc(Nc2ccc(N(CCCl)CCCl)cc2)n2ncc(C#N)c2n1 | 18.9 µM | 6.53 µM | 3.16 µM | 6.22 µM | 8.68 µM | – | 11 µM | –
11 | N#Cc1cnn2c(Nc3ccccc3Cl)cc(CN(CCCl)CCCl)nc12 | > 100 µM | > 100 µM | > 100 µM | > 100 µM | > 100 µM | – | – | –
12 | N#Cc1cnn2c(Nc3ccc(F)c(C(F)(F)F)c3)cc(CN(CCCl)CCCl)nc12 | > 100 µM | 75.1 µM | > 100 µM | > 100 µM | > 100 µM | – | – | –
13 | CC1CCN(Cc2cc(Nc3ccc(N(CCCl)CCCl)cc3)n3ncc(C#N)c3n2)CC1 | 43.4 µM | 82.9 µM | 23.6 µM | 18.3 µM | 19.2 µM | – | 17.5 µM | –
14 | CN1CCN(Cc2cc(Nc3ccc(N(CCCl)CCCl)cc3)n3ncc(C#N)c3n2)CC1 | 23.6 µM | 12.2 µM | 2.92 µM | 8.9 µM | 7.42 µM | – | 8.29 µM | –
15 | N#Cc1cnn2c(Nc3ccccc3Br)cc(CN(CCCl)CCCl)nc12 | > 100 µM | > 100 µM | > 100 µM | > 100 µM | > 100 µM | – | – | –
16 | CC1CCN(Cc2cc(Nc3cccc(N(CCCl)CCCl)c3)n3ncc(C#N)c3n2)CC1 | 55.8 µM | > 100 µM | 33.8 µM | 35.9 µM | 25.9 µM | – | – | –
17 | Cc1cc(Nc2cc(CN(CCCl)CCCl)nc3c(C#N)cnn23)ccc1F | 76.1 µM | 38 µM | 39 µM | 75 µM | 77.9 µM | – | – | –
18 | C#Cc1cccc(Nc2cc(CN(CCCl)CCCl)nc3c(C#N)cnn23)c1 | 83.1 µM | 34 µM | 44.2 µM | > 100 µM | > 100 µM | – | – | –
19 | N#Cc1cnn2c(Nc3ccc(N(CCCl)CCCl)cc3)cc(CN3CCCC3)nc12 | 27.2 µM | 12.4 µM | 5.54 µM | 9.84 µM | 9.17 µM | – | 13.7 µM | –
20 | N#Cc1cnn2c(Nc3cccc(N(CCCl)CCCl)c3)cc(CN3CCCC3)nc12 | 35.4 µM | 37.5 µM | 14.4 µM | 17.5 µM | 15.7 µM | – | – | –
21 | COc1cc(Nc2cc(CN(CCCl)CCCl)nc3c(C#N)cnn23)cc(OC)c1 | > 100 µM | > 100 µM | > 100 µM | > 100 µM | > 100 µM | – | – | –
22 | N#Cc1cnn2c(Nc3ccc(F)cc3)cc(CN(CCCl)CCCl)nc12 | 84.4 µM | 77.5 µM | 64.2 µM | > 100 µM | > 100 µM | – | – | –
